The nature of data set [1]: Aqueous stability of the compound assessed as compound hydration in DMSO/water after 5 mins by Mass spectrometry. It is filed as physicochemical. An outline of the steps: (§1)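 The bisulfite adduct was placed in water. The species present (intact bisulfite adduct or hydrated aldehyde) were examined after 5 min of exposure and again after 24 h.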
A short description of data set [2]: Cytotoxicity against human HG23 cells up to 320 uM. Type of data set: cell-based.
A short description of data set [3]: Inhibition of Norovirus recombinant 3CL protease using Edans-EPDFHLQGPEDLAK-Dabcyl as substrate for 30 mins by fluorometry.
Data set [4] deals with Norovirus. The experiment in a line: Antiviral activity against Norovirus infected in human HG23 cells. Type of data set: functional. The conditions noted are these: read-out: ED50 (the source's name). Put shortly:
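Norovirus replicon-bearing cells, with inhibition of viral replication reported as ED50 in μM.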

Data set [5] can be described thus: Stability of the compound in buffer solution at pH 7.4 assessed as formation of aldehyde form of compound within 1 hr. Type of data set: physicochemical. Conditions: pH 7.4, 1 h. An outline of the steps:
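The bisulfite adduct was placed in buffer solution at pH 7.4. Over about one hour, it was followed for dissociation to the free aldehyde and for hydration of that aldehyde.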

The nature of data set [6]: Aqueous stability of the compound in DMSO/water after 24 hrs by Mass spectrometry. Type of data set: physicochemical. Put shortly: as §1

Molecules are shown by their SMILES.

Regarding `CC(C)C[C@H](NC(=O)OCc1ccccc1)C(=O)N[C@H](C=O)CC1CCNC1=O` (stereo partly specified), the Stability entry in data set [1] is on record as “Unstable”. Moreover, the Activity entry in data set [2] is recorded as “Non-toxic”. Moreover, the IC50 in data set [3] was found to be 600 nM. In data set [4], the EC50 worked out at 200 nM.

On to `CC(C)C[C@H](NC(=O)OCc1ccc(F)cc1)C(=O)N[C@@H](CC1CCNC1=O)C(O)S(=O)(=O)[O-].[Na+]` (stereo partly specified), for which, in data set [2], the Activity entry is reported as “Non-toxic”. Moreover, the EC50 in data set [4] stood at 400 nM.

In the case of `CC(C)C[C@H](NC(=O)OCc1cccc(F)c1)C(=O)N[C@H](C=O)CC1CCNC1=O` (stereo partly specified), the Activity entry in data set [2] is on record as “Non-toxic”. Further, in data set [3], the IC50 came to 700 nM. In addition, the EC50 in data set [4] came out at 300 nM.

In the case of `CC(C)C[C@H](NC(=O)OCc1cccc(F)c1)C(=O)N[C@@H](CC1CCNC1=O)C(O)S(=O)(=O)[O-].[Na+]` (stereo partly specified), the Activity result in data set [2] is recorded as “Non-toxic”. Also, the EC50 in data set [4] came to 200 nM.

As to `CC(C)C[C@H](NC(=O)OCCc1ccccc1)C(=O)N[C@H](C=O)CC1CCNC1=O` (stereo partly specified), the Activity result in data set [2] is reported as “Non-toxic”. In data set [3], the IC50 came out at 1900 nM. In addition, in data set [4], the EC50 is 1100 nM.

Regarding `CC(C)C[C@H](NC(=O)OCCc1ccccc1)C(=O)N[C@@H](CC1CCNC1=O)C(O)S(=O)(=O)[O-].[Na+]` (stereo partly specified), the Activity result in data set [2] is reported as “Non-toxic”. Further, in data set [4], the EC50 was 1000 nM.

Turning to `CC(C)C[C@H](NC(=O)OCCC1CCCCC1)C(=O)N[C@H](C=O)CC1CCNC1=O` (stereo partly specified), the Activity result in data set [2] is on record as “Toxic”. For the same molecule, the IC50 in data set [3] was determined as 600 nM. In data set [4], the EC50 came out at 300 nM.

As to `CC(C)C[C@H](NC(=O)OCCC1CCCCC1)C(=O)N[C@@H](CC1CCNC1=O)C(O)S(=O)(=O)[O-].[Na+]` (stereo partly specified), the Activity result in data set [2] is on record as “Toxic”. Moreover, in data set [4], the EC50 came to 300 nM.

For the molecule `CCOC(=O)N[C@@H](C)C(=O)N[C@@H](CC1CCNC1=O)C(O)(C(=O)NC1CC1)S(=O)(=O)[O-].[Na+]` (stereo partly specified), in data set [2], the Activity entry was “Non-toxic”. The IC50 in data set [3] came to 5300 nM. The EC50 in data set [4] worked out at 800 nM.

On to `CC(C)C[C@H](NC(=O)OCc1ccccc1)C(=O)N[C@@H](CC1CCNC1=O)C(O)S(=O)(=O)[O-].[Na+]` (stereo partly specified), for which the Stability result in data set [5] and in data set [6] was “Stable” throughout. Moreover, the Activity result in data set [2] was “Non-toxic”. The EC50 in data set [4] was 300 nM.

On to `CCC[C@H](NC(=O)OCc1ccccc1)C(=O)N[C@H](C=O)CC1CCNC1=O` (stereo partly specified), for which the Activity result in data set [2] is “Non-toxic”. In addition, the IC50 in data set [3] worked out at 6100 nM. Also, the EC50 in data set [4] stood at 2300 nM.

Consider `CCC[C@H](NC(=O)OCc1ccccc1)C(=O)N[C@@H](CC1CCNC1=O)C(O)S(=O)(=O)[O-].[Na+]` (stereo partly specified), for which, in data set [2], the Activity result is recorded as “Non-toxic”. Also, in data set [4], the EC50 came to 1500 nM.

On to `CCCC[C@H](NC(=O)OCc1ccccc1)C(=O)N[C@H](C=O)CC1CCNC1=O` (stereo partly specified), for which the Activity result in data set [2] was “Non-toxic”. The IC50 in data set [3] came out at 4500 nM. In data set [4], the EC50 turned out to be 1200 nM.

Turning to `CCCC[C@H](NC(=O)OCc1ccccc1)C(=O)N[C@@H](CC1CCNC1=O)C(O)S(=O)(=O)[O-].[Na+]` (stereo partly specified), the Activity entry in data set [2] is on record as “Non-toxic”. The EC50 in data set [4] is 1300 nM.

As to `O=C[C@H](CC1CCNC1=O)NC(=O)[C@H](CC1CCCCC1)NC(=O)OCc1ccccc1` (stereo partly specified), in data set [2], the Activity entry is listed as “Non-toxic”. In addition, in data set [3], the IC50 came out at 500 nM. In addition, the EC50 in data set [4] came to 50 nM.

In the case of `O=C(N[C@@H](CC1CCCCC1)C(=O)N[C@@H](CC1CCNC1=O)C(O)S(=O)(=O)[O-])OCc1ccccc1.[Na+]` (stereo partly specified), the Activity result in data set [2] is “Non-toxic”. The EC50 in data set [4] was found to be 60 nM.

On to `O=C[C@H](CC1CCNC1=O)NC(=O)[C@H](Cc1ccccc1)NC(=O)OCc1ccccc1` (stereo partly specified), for which the Activity entry in data set [2] is reported as “Non-toxic”. The IC50 in data set [3] was determined as 5100 nM. For the same molecule, the EC50 in data set [4] worked out at 1800 nM.

Consider `O=C(N[C@@H](Cc1ccccc1)C(=O)N[C@@H](CC1CCNC1=O)C(O)S(=O)(=O)[O-])OCc1ccccc1.[Na+]` (stereo partly specified), for which the Activity entry in data set [2] is listed as “Non-toxic”. Moreover, in data set [4], the EC50 was determined as 1100 nM.

Regarding `CC(C)C[C@H](NC(=O)OCc1ccc(F)cc1)C(=O)N[C@H](C=O)CC1CCNC1=O` (stereo partly specified), in data set [2], the Activity result is reported as “Non-toxic”. Besides, the IC50 in data set [3] is 1800 nM. In addition, in data set [4], the EC50 stood at 500 nM.

The values above are taken from ChEMBL document CHEMBL2311408, “Inhibition of norovirus 3CL protease by bisulfite adducts of transition state inhibitors” (Bioorg Med Chem Lett, 2013).
